“Also recorded” adds a separate entry of the source.
Key:
Top1 [1] = biological target: T1, Top1 (Homo sapiens, UniProt P11387); assay: Top1 levels in PBMCs; format: in vivo
T1 sequence (P11387 1-765): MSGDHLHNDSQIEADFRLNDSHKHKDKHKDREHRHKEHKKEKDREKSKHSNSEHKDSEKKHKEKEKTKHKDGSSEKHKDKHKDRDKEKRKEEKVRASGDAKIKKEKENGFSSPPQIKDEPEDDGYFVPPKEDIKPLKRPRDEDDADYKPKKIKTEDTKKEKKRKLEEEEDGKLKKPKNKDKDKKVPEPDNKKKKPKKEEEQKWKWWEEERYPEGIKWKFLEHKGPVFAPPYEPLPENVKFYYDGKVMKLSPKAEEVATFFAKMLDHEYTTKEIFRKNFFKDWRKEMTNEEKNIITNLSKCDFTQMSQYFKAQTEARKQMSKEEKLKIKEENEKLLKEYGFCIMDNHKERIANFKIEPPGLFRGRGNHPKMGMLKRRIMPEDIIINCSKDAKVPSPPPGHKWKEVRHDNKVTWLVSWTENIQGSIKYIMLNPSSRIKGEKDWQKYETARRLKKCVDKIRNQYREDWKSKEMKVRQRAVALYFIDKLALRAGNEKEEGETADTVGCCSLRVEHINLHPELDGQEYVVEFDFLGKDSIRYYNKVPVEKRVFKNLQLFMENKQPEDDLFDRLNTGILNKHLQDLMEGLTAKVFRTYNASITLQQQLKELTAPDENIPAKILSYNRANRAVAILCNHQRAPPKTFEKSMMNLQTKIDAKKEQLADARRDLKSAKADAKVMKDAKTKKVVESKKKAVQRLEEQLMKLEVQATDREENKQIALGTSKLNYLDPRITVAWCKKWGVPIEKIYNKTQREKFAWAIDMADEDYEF
Summary of the method: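 PBMCs collected in the daily trial before dosing and 4 h after infusion start on cycle 1 days 1 and 3. Top1 measured by validated immunofluorescence assay, expressed as pg/10^7 cells. Reportable only if pre-dose Top1 exceeded twice the LLQ; samples also had to pass assay QC. Result given as percent change from baseline per patient.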

[2] = tested on: patients with advanced solid tumors; assay: Phase I trial, daily schedule; format: in vivo
Top1 [3] = biological target: T1, Top1; assay: Top1 levels in paired tumor biopsies; format: in vivo; conditions: of the 8 patients on the daily schedule
Summary of the method: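 Daily schedule: tumor biopsies taken at baseline and 2–4 h after infusion start on cycle 1 day 3. Top1 quantified by validated immunofluorescence assay (pg/μg protein). Pre-dose value had to exceed twice the LLQ to allow detection of a 50% reduction. Reported as percent change from baseline for each patient.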

[4] = Plasma and urine pharmacokinetics; format: in vivo, human; conditions: for AUC(0-t) / Cmax / AUC(0-inf) / half-life: human, plasma, intravenous
[5] = tested on: patients with advanced solid tumors; assay: Phase I trial, weekly schedule; format: in vivo
[6] = cited from earlier work
γH2AX = γH2AX in hair follicles; format: in vivo, human; conditions: 4 patients, daily trial, 4-6 h post-infusion vs pre-infusion; p=0.027, 1-sided
[7] = weekly trial, Total (N=21), all dose levels, SD of geometric mean in parenthesis
[8] = weekly trial, W1, 60 mg/m^2 over 3 h, N=6, SD of geometric mean in parenthesis
[9] = weekly trial, W2, 90 mg/m^2 over 3 h, N=8, SD of geometric mean in parenthesis
[10] = weekly trial, W3, 135 mg/m^2 over 3 h, N=7, SD of geometric mean in parenthesis

Structure (SMILES): COc1cc2c3c(n(CCCN4CCOCC4)c(=O)c2cc1OC)-c1cc2c(cc1C3=O)OCO2 [indotecan]
- Effects of treatment on PBMC Top1 levels (Top1 [1]; DL-D2 through DL-D6, 4 h after start of infusion, cycle 1 days 1 and 3): inconclusive
- Decrease in PBMC Top1 level (Top1 [1]; patients #0003 and #0015, post-dose vs baseline): > 70%
- Maximum tolerated dose (MTD) ([2]; daily for 5 days in 28-day cycles, iv over 1 h): 60 mg/m^2/day
- Objective response (RECIST) ([2]; daily schedule, 21 patients): No objective responses were observed on either schedule; also recorded: no patient on either schedule had an objective response
- Principal toxicity ([2]; in vivo): myelosuppression
- Number of patients with significant Top1 decreases in post-treatment biopsies (Top1 [3]): 3
- Renal excretion 0–24 h ([4]; daily trial, D1, 2.5 mg/m^2 over 1 h, N=1): 0.49% dose
- Renal excretion 0–24 h ([4]; daily trial, D2, 5 mg/m^2 over 1 h, N=3, SD of geometric mean in parenthesis): 0.48% (0.21%) % dose
- Renal excretion 0–24 h ([4]; daily trial, D3, 10 mg/m^2 over 1 h, N=1): 0.36% dose
- Renal excretion 0–24 h ([4]; daily trial, D4, 20 mg/m^2 over 1 h, N=1): 0.26% dose
- Renal excretion 0–24 h ([4]; daily trial, D5a, 60 mg/m^2 over 1 h, N=6, SD of geometric mean in parenthesis): 0.18% (0.17%) % dose
- Renal excretion 0–24 h ([4]; daily trial, D6, 80 mg/m^2 over 1 h, N=3, SD of geometric mean in parenthesis): 0.26% (0.03%) % dose
- Renal excretion 0–24 h ([4]; daily trial, Total (N=20), all dose levels, SD of geometric mean in parenthesis): 0.24% (0.17%) % dose
- Clearance as share of human hepatic blood flow ([4]; hepatic blood flow from ref 15): approximately 2%
- AUC(0-t) ([4]; 2.5 mg/m2, AUC0–24, daily trial, D1, 2.5 mg/m^2 over 1 h, N=1): 547 ng·h/mL
- Cmax ([4]; 2.5 mg/m2, Cmax, daily trial, D1, 2.5 mg/m^2 over 1 h, N=1): 94.3 ng/mL
- AUC(0-t) ([4]; 5 mg/m2, AUC0–24, daily trial, D2, 5 mg/m^2 over 1 h, N=3, SD of geometric mean in parenthesis): 1450 ng·h/mL
- Cmax ([4]; 5 mg/m2, Cmax, daily trial, D2, 5 mg/m^2 over 1 h, N=3, SD of geometric mean in parenthesis): 191 ng/mL
- AUC(0-inf) ([4]; 60 mg/m2): 56400 ng·h/mL
- AUC(0-t) ([4]; 60 mg/m2, AUC0–24, daily trial, D5a, 60 mg/m^2 over 1 h, N=6, SD of geometric mean in parenthesis): 12800 ng·h/mL
- AUC(0-t) ([4]; 60 mg/m2, AUC0–24, weekly trial, W1, 60 mg/m^2 over 3 h, N=6, SD of geometric mean in parenthesis): 13700 ng·h/mL
- Cmax ([4]; 60 mg/m2, Cmax, daily trial, D5a, 60 mg/m^2 over 1 h, N=6, SD of geometric mean in parenthesis): 1610 ng/mL
- Cmax ([4]; 60 mg/m2, Cmax, weekly trial, W1, 60 mg/m^2 over 3 h, N=6, SD of geometric mean in parenthesis): 1270 ng/mL
- half-life ([4]; 60 mg/m2, t1/2, weekly trial, W1, 60 mg/m^2 over 3 h, N=6, SD of geometric mean in parenthesis): 89 h
- AUC(0-t) ([4]; 80 mg/m2, AUC0–24, daily trial, D6, 80 mg/m^2 over 1 h, N=3, SD of geometric mean in parenthesis): 14700 ng·h/mL
- Cmax ([4]; 80 mg/m2, Cmax, daily trial, D6, 80 mg/m^2 over 1 h, N=3, SD of geometric mean in parenthesis): 1650 ng/mL
- AUC(0-inf) ([4]; 90 mg/m2): 88600 ng·h/mL
- AUC(0-t) ([4]; 90 mg/m2, AUC0–24, weekly trial, W2, 90 mg/m^2 over 3 h, N=8, SD of geometric mean in parenthesis): 18700 ng·h/mL
- Cmax ([4]; 90 mg/m2, Cmax, weekly trial, W2, 90 mg/m^2 over 3 h, N=8, SD of geometric mean in parenthesis): 1690 ng/mL
- half-life ([4]; 90 mg/m2, t1/2, weekly trial, W2, 90 mg/m^2 over 3 h, N=8, SD of geometric mean in parenthesis): 74 h
- AUC(0-inf) ([4]; 135 mg/m2): 70800 ng·h/mL
- AUC(0-t) ([4]; 135 mg/m2, AUC0–24, weekly trial, W3, 135 mg/m^2 over 3 h, N=7, SD of geometric mean in parenthesis): 21500 ng·h/mL
- Cmax ([4]; 135 mg/m2, Cmax, weekly trial, W3, 135 mg/m^2 over 3 h, N=7, SD of geometric mean in parenthesis): 1930 ng/mL
- half-life ([4]; 135 mg/m2, t1/2, weekly trial, W3, 135 mg/m^2 over 3 h, N=7, SD of geometric mean in parenthesis): 50 h
- Inter-patient variability, coefficient of variation in drug clearance ([4]; in vivo): 58%
- Clearance ([4]; patients): 1 L/h/m^2
- CL [4, 7]: 1.27 (0.74) L/h/m^2
- Renal excretion 0–24 h [4, 7]: 0.19% (0.13%) % dose
- Vss [4, 7]: 109 (69) L/m^2
- CL [4, 8]: 1.06 (0.34) L/h/m^2
- Renal excretion 0–24 h [4, 8]: 0.21% (0.08%) % dose
- Vss [4, 8]: 116 (121) L/m^2
- CL [4, 9]: 1.02 (0.73) L/h/m^2
- Renal excretion 0–24 h [4, 9]: 0.15% (0.13%) % dose
- Vss [4, 9]: 99.3 (32.6) L/m^2
- CL [4, 10]: 1.91 (0.73) L/h/m^2
- Renal excretion 0–24 h [4, 10]: 0.22% (0.16%) % dose
- Vss [4, 10]: 114 (39) L/m^2
- Maximum tolerated dose (MTD) ([5]; days 1, 8, 15 in 28-day cycles, iv over 3 h): 90 mg/m^2
- Principal toxicity ([5]; in vivo): myelosuppression
- Objective response (RECIST) ([5]; weekly schedule, 21 patients): No objective responses were observed on either schedule; also recorded: no patient on either schedule had an objective response
- Drug in the unbound state (protein binding) [6]: approximately 2%
- γH2AX formation in hair bulbs (γH2AX): induced significant DNA damage
